In brackets after ≈: the same amount, converted by molar mass.
Experiments:
Format in all cases: functional
[1] = tested on: Aspergillus flavus; test: Antimicrobial activity against Aspergillus flavus MTCC 873 after 48 hrs by microdilution method; settings: MTCC 873, 48 h
How it was run: (§1)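 The minimal inhibitory concentration was determined by dilution, alongside minimal bactericidal concentration for bacterial strains and minimal fungicidal concentration for fungal strains. Tests were run in six replicates, and the value is the mean of at least three determinations.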

[2] = tested on: Klebsiella pneumoniae; test: Antimicrobial activity against Klebsiella pneumoniae MTCC 3384 after 24 hrs by microdilution method; settings: MTCC 3384, 24 h; how it was run: as §1
[3] = tested on: Escherichia coli; test: Antimicrobial activity against Escherichia coli MTCC 724 at 100 ug/ml after 24 hrs by disc diffusion method; settings: MTCC 724, 24 h, read-out: DIZ
How it was run: (§2)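 Agar diffusion read-out is the diameter of the inhibition zone in mm. Each test was run in six replicates and reported as mean ± standard deviation, taken from at least three determinations.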

[4] = tested on: Fusarium verticillioides; test: Antimicrobial activity against Fusarium moniliforme MTCC 156 at 100 ug/ml after 48 hrs by disc diffusion method; settings: MTCC 156, 48 h, read-out: DIZ; how it was run: as §2
[5] = tested on: Staphylococcus aureus; test: Antimicrobial activity against Staphylococcus aureus MTCC 96 at 100 ug/ml after 24 hrs by disc diffusion method; settings: MTCC 96, 24 h, read-out: DIZ; how it was run: as §2
[6] = tested on: Bacillus cereus; test: Antimicrobial activity against Bacillus cereus MTCC 8372 at 100 ug/ml after 24 hrs by disc diffusion method; settings: MTCC 8372, 24 h, read-out: DIZ; how it was run: as §2
[7] = tested on: Klebsiella pneumoniae; test: Antimicrobial activity against Klebsiella pneumoniae MTCC 3384 at 50 ug/ml after 24 hrs by disc diffusion method; settings: MTCC 3384, 24 h, read-out: DIZ; how it was run: as §2
[8] = tested on: Fusarium verticillioides; test: Antimicrobial activity against Fusarium moniliforme MTCC 156 at 50 ug/ml after 48 hrs by disc diffusion method; settings: MTCC 156, 48 h, read-out: DIZ; how it was run: as §2
[9] = tested on: Fusarium oxysporum; test: Antimicrobial activity against Fusarium oxysporum MTCC 284 after 48 hrs by microdilution method; settings: MTCC 284, 48 h; how it was run: as §1
[10] = tested on: Aspergillus niger; test: Antimicrobial activity against Aspergillus niger MTCC 281 at 50 ug/ml after 48 hrs by disc diffusion method; settings: MTCC 281, 48 h, read-out: DIZ; how it was run: as §2
[11] = tested on: Aspergillus niger; test: Antimicrobial activity against Aspergillus niger MTCC 281 at 100 ug/ml after 48 hrs by disc diffusion method; settings: MTCC 281, 48 h, read-out: DIZ; how it was run: as §2
[12] = tested on: Fusarium verticillioides; test: Antimicrobial activity against Fusarium moniliforme MTCC 156 after 48 hrs by microdilution method; settings: MTCC 156, 48 h; how it was run: as §1
[13] = tested on: Aspergillus flavus; test: Antimicrobial activity against Aspergillus flavus MTCC 873 at 50 ug/ml after 48 hrs by disc diffusion method; settings: MTCC 873, 48 h, read-out: DIZ; how it was run: as §2
[14] = tested on: Escherichia coli; test: Antimicrobial activity against Escherichia coli MTCC 724 at 50 ug/ml after 24 hrs by disc diffusion method; settings: MTCC 724, 24 h, read-out: DIZ; how it was run: as §2
[15] = tested on: Fusarium oxysporum; test: Antimicrobial activity against Fusarium oxysporum MTCC 284 at 100 ug/ml after 48 hrs by disc diffusion method; settings: MTCC 284, 48 h, read-out: DIZ; how it was run: as §2
[16] = tested on: Escherichia coli; test: Antimicrobial activity against Escherichia coli MTCC 724 after 24 hrs by microdilution method; settings: MTCC 724, 24 h; how it was run: as §1
[17] = tested on: Bacillus cereus; test: Antimicrobial activity against Bacillus cereus MTCC 8372 after 24 hrs by microdilution method; settings: MTCC 8372, 24 h; how it was run: as §1
[18] = tested on: Aspergillus flavus; test: Antimicrobial activity against Aspergillus flavus MTCC 873 at 100 ug/ml after 48 hrs by disc diffusion method; settings: MTCC 873, 48 h, read-out: DIZ; how it was run: as §2
[19] = tested on: Klebsiella pneumoniae; test: Antimicrobial activity against Klebsiella pneumoniae MTCC 3384 at 100 ug/ml after 24 hrs by disc diffusion method; settings: MTCC 3384, 24 h, read-out: DIZ; how it was run: as §2
[20] = tested on: Fusarium oxysporum; test: Antimicrobial activity against Fusarium oxysporum MTCC 284 at 50 ug/ml after 48 hrs by disc diffusion method; settings: MTCC 284, 48 h, read-out: DIZ; how it was run: as §2
[21] = tested on: Aspergillus niger; test: Antimicrobial activity against Aspergillus niger MTCC 281 after 48 hrs by microdilution method; settings: MTCC 281, 48 h; how it was run: as §1
[22] = tested on: Staphylococcus aureus; test: Antimicrobial activity against Staphylococcus aureus MTCC 96 after 24 hrs by microdilution method; settings: MTCC 96, 24 h; how it was run: as §1
[23] = tested on: Bacillus cereus; test: Antimicrobial activity against Bacillus cereus MTCC 8372 at 50 ug/ml after 24 hrs by disc diffusion method; settings: MTCC 8372, 24 h, read-out: DIZ; how it was run: as §2
[24] = tested on: Staphylococcus aureus; test: Antimicrobial activity against Staphylococcus aureus MTCC 96 at 50 ug/ml after 24 hrs by disc diffusion method; settings: MTCC 96, 24 h, read-out: DIZ; how it was run: as §2

Structure (SMILES)	MFC [1]	MIC [1]	MBC [2]	MIC [2]	zone of inhibition at 100 µg/mL [3]	zone of inhibition at 100 µg/mL [4]	zone of inhibition at 100 µg/mL [5]	zone of inhibition at 100 µg/mL [6]	zone of inhibition at 50 µg/mL [7]	zone of inhibition at 50 µg/mL [8]	MFC [9]	MIC [9]	zone of inhibition at 50 µg/mL [10]	zone of inhibition at 100 µg/mL [11]	MFC [12]	MIC [12]	zone of inhibition at 50 µg/mL [13]	zone of inhibition at 50 µg/mL [14]	zone of inhibition at 100 µg/mL [15]	MBC [16]	other results
Cc1c(-c2nnc(-c3ccc([N+](=O)[O-])cc3)o2)c(-c2ccccc2)nn1-c1ccccc1	290 µg/mL (≈ 685 µM)	55 µg/mL (≈ 130 µM)	185 µg/mL (≈ 437 µM)	25 µg/mL (≈ 59 µM)	20 mm	8 mm	10 mm	14 mm	7 mm	6 mm	275 µg/mL (≈ 649 µM)	40 µg/mL (≈ 94.5 µM)	2 mm	11 mm	290 µg/mL (≈ 685 µM)	50 µg/mL (≈ 118 µM)	3 mm	11 mm	8 mm	180 µg/mL (≈ 425 µM)	MIC [16]: 25 µg/mL (≈ 59 µM); MBC [17]: 200 µg/mL (≈ 472 µM); MIC [17]: 25 µg/mL (≈ 59 µM); zone of inhibition at 100 µg/mL [18]: 12 mm; zone of inhibition at 100 µg/mL [19]: 10 mm; zone of inhibition at 50 µg/mL [20]: 6 mm; MFC [21]: 280 µg/mL (≈ 661 µM); MIC [21]: 45 µg/mL (≈ 106 µM); MBC [22]: 190 µg/mL (≈ 449 µM); MIC [22]: 25 µg/mL (≈ 59 µM); zone of inhibition at 50 µg/mL [23]: 6 mm; zone of inhibition at 50 µg/mL [24]: 5 mm
Cc1c(-c2nnc(-c3ccc(Cl)cc3)o2)c(-c2ccccc2)nn1-c1ccccc1	230 µg/mL (≈ 557 µM)	30 µg/mL (≈ 72.7 µM)	220 µg/mL (≈ 533 µM)	30 µg/mL (≈ 72.7 µM)	12 mm	8 mm	10 mm	8 mm	6 mm	6 mm	275 µg/mL (≈ 666 µM)	40 µg/mL (≈ 96.9 µM)	9 mm	24 mm	300 µg/mL (≈ 727 µM)	55 µg/mL (≈ 133 µM)	14 mm	10 mm	8 mm	235 µg/mL (≈ 569 µM)	MIC [16]: 35 µg/mL (≈ 84.8 µM); MBC [17]: 240 µg/mL (≈ 581 µM); MIC [17]: 40 µg/mL (≈ 96.9 µM); zone of inhibition at 100 µg/mL [18]: 16 mm; zone of inhibition at 100 µg/mL [19]: 12 mm; zone of inhibition at 50 µg/mL [20]: 4 mm; MFC [21]: 215 µg/mL (≈ 521 µM); MIC [21]: 25 µg/mL (≈ 60.6 µM); MBC [22]: 250 µg/mL (≈ 606 µM); MIC [22]: 45 µg/mL (≈ 109 µM); zone of inhibition at 50 µg/mL [23]: 4 mm; zone of inhibition at 50 µg/mL [24]: 5 mm
Cc1c(-c2nnc(-c3ccc(Cl)cc3)o2)c(-c2ccc(Cl)cc2)nn1-c1ccccc1	210 µg/mL (≈ 469 µM)	25 µg/mL (≈ 55.9 µM)	250 µg/mL (≈ 559 µM)	50 µg/mL (≈ 112 µM)	16 mm	19 mm	12 mm	10 mm	8 mm	10 mm	215 µg/mL (≈ 481 µM)	30 µg/mL (≈ 67.1 µM)	14 mm	26 mm	215 µg/mL (≈ 481 µM)	25 µg/mL (≈ 55.9 µM)	14 mm	10 mm	28 mm	245 µg/mL (≈ 548 µM)	MIC [16]: 45 µg/mL (≈ 101 µM); MBC [17]: 260 µg/mL (≈ 581 µM); MIC [17]: 40 µg/mL (≈ 89.4 µM); zone of inhibition at 100 µg/mL [18]: 18 mm; zone of inhibition at 100 µg/mL [19]: 11 mm; zone of inhibition at 50 µg/mL [20]: 15 mm; MFC [21]: 220 µg/mL (≈ 492 µM); MIC [21]: 30 µg/mL (≈ 67.1 µM); MBC [22]: 250 µg/mL (≈ 559 µM); MIC [22]: 40 µg/mL (≈ 89.4 µM); zone of inhibition at 50 µg/mL [23]: 6 mm; zone of inhibition at 50 µg/mL [24]: 6 mm
Cc1c(-c2nnc(-c3ccccc3)o2)c(-c2ccccc2)nn1-c1ccccc1	280 µg/mL (≈ 740 µM)	40 µg/mL (≈ 106 µM)	220 µg/mL (≈ 581 µM)	30 µg/mL (≈ 79.3 µM)	6 mm	6 mm	7 mm	9 mm	6 mm	4 mm	275 µg/mL (≈ 727 µM)	50 µg/mL (≈ 132 µM)	5 mm	8 mm	290 µg/mL (≈ 766 µM)	55 µg/mL (≈ 145 µM)	4 mm	5 mm	8 mm	260 µg/mL (≈ 687 µM)	MIC [16]: 40 µg/mL (≈ 106 µM); MBC [17]: 230 µg/mL (≈ 608 µM); MIC [17]: 35 µg/mL (≈ 92.5 µM); zone of inhibition at 100 µg/mL [18]: 8 mm; zone of inhibition at 100 µg/mL [19]: 14 mm; zone of inhibition at 50 µg/mL [20]: 3 mm; MFC [21]: 270 µg/mL (≈ 713 µM); MIC [21]: 45 µg/mL (≈ 119 µM); MBC [22]: 240 µg/mL (≈ 634 µM); MIC [22]: 35 µg/mL (≈ 92.5 µM); zone of inhibition at 50 µg/mL [23]: 5 mm; zone of inhibition at 50 µg/mL [24]: 6 mm
COc1cc(-c2nnc(-c3c(-c4ccccc4)nn(-c4ccccc4)c3C)o2)cc(OC)c1OC	275 µg/mL (≈ 587 µM)	45 µg/mL (≈ 96 µM)	160 µg/mL (≈ 342 µM)	20 µg/mL (≈ 42.7 µM)	32 mm	10 mm	12 mm	13 mm	10 mm	7 mm	275 µg/mL (≈ 587 µM)	40 µg/mL (≈ 85.4 µM)	5 mm	12 mm	300 µg/mL (≈ 640 µM)	55 µg/mL (≈ 117 µM)	4 mm	20 mm	10 mm	150 µg/mL (≈ 320 µM)	MIC [16]: 20 µg/mL (≈ 42.7 µM); MBC [17]: 230 µg/mL (≈ 491 µM); MIC [17]: 35 µg/mL (≈ 74.7 µM); zone of inhibition at 100 µg/mL [18]: 13 mm; zone of inhibition at 100 µg/mL [19]: 20 mm; zone of inhibition at 50 µg/mL [20]: 8 mm; MFC [21]: 275 µg/mL (≈ 587 µM); MIC [21]: 40 µg/mL (≈ 85.4 µM); MBC [22]: 250 µg/mL (≈ 534 µM); MIC [22]: 40 µg/mL (≈ 85.4 µM); zone of inhibition at 50 µg/mL [23]: 4 mm; zone of inhibition at 50 µg/mL [24]: 5 mm

Source: ChEMBL document CHEMBL3098013, “Novel pyrazole integrated 1,3,4-oxadiazoles: synthesis, characterization and antimicrobial evaluation” (2014)
